Reference: ChEMBL document CHEMBL3580644, “Synthesis of piperlongumine analogues and discovery of nuclear factor erythroid 2-related factor 2 (Nrf2) activators as potential neuroprotective agents” (J Med Chem, 2015)
Activity calls are given as the source filed them.

Assays:
PC-12 [1] = assay: Induction of antioxidant defense system in rat PC12 cells assessed as increase in TrxR activity level incubated for 24 hrs by Escherichia coli Trx based assay; type: functional, cell-based
How it was run: (§1)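 Cellular TrxR activity: extract with 20 μg protein incubated 30 min at 37 °C in 100 mM Tris-HCl pH 7.4 containing 0.3 mM insulin, 660 μM NADPH, 3 mM EDTA, 4 μM E. coli Trx; stopped with 1 mM DTNB in 6 M guanidine-HCl pH 8.0; A412 minus Trx-free blank; % of DMSO control.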

PC-12 [2] = assay: Cytoprotection activity against 6-OHDA-induced oxidative stress in rat PC12 cells assessed as NQO1 activity at pre-incubated for 24 hrs before 6-OHDA exposure for 12 hrs by DCPIP dye reduction based spectrophotometry; type: functional, cell-based
How it was run: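 NQO1: PC12 lysate in RIPA buffer, 5 μg protein into 20 mM Tris-HCl pH 7.4, 200 μM NADH, 40 μM DCPIP; A600 decrease read every 8 s for 2 min at room temperature ± 20 μM dicoumarol; dicoumarol-inhibitable rate used, expressed as % of DMSO control. Cells pretreated 24 h; stress lines then 500 μM H2O2 or 200 μM 6-OHDA 12 h.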

PC-12 [3] = assay: Induction of antioxidant genes expression in rat PC12 cells assessed as increase in Trx1 mRNA level at 20 uM incubated for 3 hrs by qRT-PCR method; type: functional, cell-based
How it was run: (§2)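 PC12 cells, 1×10^6 per 60-mm dish, 1 day, then 20 μM compound for 0, 3, 6 and 12 h; total RNA isolated, quantified by 260/280 absorbance; mRNA by real-time RT-PCR normalized to GAPDH; mean ± SD of three independent experiments versus 0 h.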

PC-12 [4] = assay: Cytoprotection activity against H2O2-induced cytotoxicity in rat PC12 cells assessed as cell viability at 10 and 20 uM pre-incubated for 24 hrs before H2O2 exposure for 12 hrs in presence of non-trageting shRNA by MTT assay; type: functional, cell-based
PC-12 [5] = assay: Induction of antioxidant genes expression in rat PC12 cells assessed as increase in GCLC mRNA level at 20 uM incubated for 6 hrs by qRT-PCR method; type: functional, cell-based; how it was run: as §2
PC-12 [6] = assay: Cytoprotection activity against H2O2-induced cytotoxicity in rat PC12 cells assessed as cell viability at 20 uM pre-incubated for 24 hrs before H2O2 exposure for 12 hrs by MTT assay; type: functional, cell-based
[7] = Cytoprotection activity against 6-OHDA-induced cytotoxicity in rat PC12 cells assessed as cell viability at 10 and 20 uM pre-incubated for 24 hrs before 6-OHDA exposure for 12 hrs by MTT assay; type: functional, PC-12
PC-12 [8] = assay: Cytoprotection activity against 6-OHDA-induced cytotoxicity in rat PC12 cells assessed as cell viability at 10 and 20 uM pre-incubated for 24 hrs before 6-OHDA exposure for 12 hrs by LDH release assay; type: functional, cell-based
PC-12 [9] = assay: Cytoprotection activity against H2O2-induced apoptosis in rat PC12 cells assessed as reduction in apoptotic nuclei levels at 10 and 20 uM pre-incubated for 24 hrs before H2O2 exposure for 5 hrs by Hoechst 33342 staining based fluorescent microscopy; type: functional, cell-based
How it was run: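 PC12 cells seeded 2×10^5/well, grown 1 day, pretreated with compound 24 h, then medium replaced with fresh medium containing 200 μM 6-OHDA or 500 μM H2O2 for 5 h; Hoechst 33342 added at 5 μg/mL final; condensed, brightly fluorescent nuclei counted as apoptotic under fluorescence microscopy.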

PC-12 [10] = assay: Cytoprotection activity against H2O2-induced oxidative stress in rat PC12 cells assessed as GSH level at pre-incubated for 24 hrs before H2O2 exposure for 12 hrs; type: functional, cell-based
How it was run: (§3)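 Total glutathione: cells extracted in KPE buffer (0.1% Triton X-100, 0.6% sulfosalicylic acid, 5 mM EDTA, 0.1 M PBS pH 7.5), sonicated on ice, centrifuged 3000 g 4 min at 4 °C; supernatant assayed enzymatically. PC12 cells 1×10^6 in 60-mm dishes, compound 24 h; stress lines add 500 μM H2O2 or 200 μM 6-OHDA 12 h.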

PC-12 [11] = assay: Induction of antioxidant defense system in rat PC12 cells assessed as increase in GSH level incubated for 24 hrs; type: functional, cell-based; how it was run: as §3
PC-12 [12] = assay: Cytoprotection activity against H2O2-induced cytotoxicity in rat PC12 cells assessed as cell viability at 10 and 20 uM pre-incubated for 24 hrs before H2O2 exposure for 12 hrs by LDH release assay; type: functional, cell-based
[13] = target: T1, Nuclear factor erythroid 2-related factor 2 (Rattus norvegicus) (UniProt O54968); assay: Induction of Nrf2-mediated antioxidant genes expression in rat PC12 cells assessed as increase in Trx1 protein expression at 10 and 20 uM incubated for 20 hrs by Western blotting method; type: cell-based; conditions: PC-12
T1 sequence (whole entry): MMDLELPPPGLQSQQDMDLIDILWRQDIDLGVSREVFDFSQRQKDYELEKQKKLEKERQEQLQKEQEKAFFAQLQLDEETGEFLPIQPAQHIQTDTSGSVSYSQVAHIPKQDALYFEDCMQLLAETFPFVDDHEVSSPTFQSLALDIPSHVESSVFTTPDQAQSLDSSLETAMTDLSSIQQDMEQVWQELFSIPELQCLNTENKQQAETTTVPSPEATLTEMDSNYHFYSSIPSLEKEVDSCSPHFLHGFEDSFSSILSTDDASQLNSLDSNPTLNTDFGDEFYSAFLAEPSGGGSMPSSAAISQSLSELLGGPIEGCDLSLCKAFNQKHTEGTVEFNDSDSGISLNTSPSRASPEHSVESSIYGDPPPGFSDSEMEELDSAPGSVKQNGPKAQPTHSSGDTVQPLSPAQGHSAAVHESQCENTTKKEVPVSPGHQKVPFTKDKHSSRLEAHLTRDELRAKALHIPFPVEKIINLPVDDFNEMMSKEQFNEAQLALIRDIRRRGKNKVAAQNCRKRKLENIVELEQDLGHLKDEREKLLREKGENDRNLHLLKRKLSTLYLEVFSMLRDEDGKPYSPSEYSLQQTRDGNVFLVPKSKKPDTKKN

PC-12 [14] = assay: Cytoprotection activity against 6-OHDA-induced apoptosis in rat PC12 cells assessed as reduction in caspase-3 activation at 10 and 20 uM pre-incubated for 24 hrs before 6-OHDA exposure for 24 hrs by colorimetric assay; type: functional, cell-based
How it was run: (§4)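 Lysed in RIPA buffer (pH 7.5), protein by Bradford; caspase-3 measured colorimetrically with Ac-DEVD-pNA substrate, expressed as % of control; mean ± SD, three independent experiments.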

[15] = Cytotoxicity against rat PC12 cells assessed as reduction in cell viability at 20 uM incubated for 24 hrs by MTT assay; type: cell-based; conditions: pc-12, 24 h
PC-12 [16] = assay: Cytoprotection activity against H2O2-induced apoptosis in rat PC12 cells assessed as reduction in caspase-3 activation at 10 and 20 uM pre-incubated for 24 hrs before H2O2 exposure for 24 hrs by colorimetric assay; type: functional, cell-based; how it was run: as §4
PC-12 [17] = assay: Cytoprotection activity against H2O2-induced oxidative stress in rat PC12 cells assessed as TrxR1 activity at pre-incubated for 24 hrs before H2O2 exposure for 12 hrs by Escherichia coli Trx based assay; type: functional, cell-based; how it was run: as §1
PC-12 [18] = assay: Cytoprotection activity against 6-OHDA-induced cytotoxicity in rat PC12 cells assessed as cell viability at 10 and 20 uM pre-incubated for 24 hrs before 6-OHDA exposure for 12 hrs in presence of non-trageting shRNA by MTT assay; type: functional, cell-based

Measured: Activity

COc1ccc(/C=C/C(=O)N2CCCC2=O)cc1
active: PC-12 [1] | PC-12 [2] | PC-12 [3] | PC-12 [4] | PC-12 [5] | PC-12 [6] | PC-12 [8] | PC-12 [9] | PC-12 [10] | PC-12 [11] | PC-12 [12] | [13] | PC-12 [14] Dose-dependent effect | PC-12 [16] Dose-dependent effect | PC-12 [17] | PC-12 [18]
Non-toxic: [15]
75%: [7]

COc1cc(/C=C/C(=O)N2CCCCC2=O)cc(OC)c1OC
Non-toxic: [15]
active: PC-12 [1] | PC-12 [2] | PC-12 [3] | PC-12 [4] | PC-12 [5] | PC-12 [6] | PC-12 [8] | PC-12 [9] | PC-12 [10] | PC-12 [11] | PC-12 [12] | [13] | PC-12 [14] Dose-dependent effect | PC-12 [16] Dose-dependent effect | PC-12 [17] | PC-12 [18]
75%: [7]
